Here are results for three compounds from ChEMBL document CHEMBL4229554, “Design and Characterization of Novel Covalent Bromodomain and Extra-Terminal Domain (BET) Inhibitors Targeting a Methionine” (J Med Chem, 2018).

Active and inactive are the calls of the source. The rule behind the calls is not given here.

In one data set the test system is PBMC. Kind of data set: Cytotoxicity against human PBMC assessed as reduction in cell viability after 24 hrs by cell-titer 96 aqueous one solution reagent-based assay.
Data set [1] deals with MV4-11. Kind of data set: Induction of apoptosis in human MV4-11 cells assessed as early apoptotic cells after 72 hrs by FITC annexin V-staining based flow cytometry (reference value: 1.87%). The format is functional.
Data set [2] has as its system MV4-11. Kind of data set: Induction of apoptosis in human MV4-11 cells assessed as viable cells after 72 hrs by FITC annexin V-staining based flow cytometry (reference value: 96.4%). It is filed as functional.
For data set [3], the target named is T1, Bromodomain-containing protein 4 (Homo sapiens, UniProt O60885). The data set can be described thus: Inhibition of N-terminal His-tagged BRD4 (BD1) (unknown origin) using biotinylated tetra-acetylated histone H4 peptide after 4 hrs by alpha-screen assay. In a few lines: (§1)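 AlphaScreen: N-terminally His-tagged BRD4(BD1) (20–200 nM) with biotinylated tetra-acetylated H4 peptide (3–75 nM) in 50 mM HEPES, 100 mM NaCl, 0.1% BSA, pH 7.4, under green light. Nickel-chelate acceptor and streptavidin donor beads at 2 µg/mL final, serially diluted compounds added. Luminescence read at 570 nm.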

Data set [4] has as its target T1, Bromodomain-containing protein 4. Kind of data set: Binding affinity to N-terminal His-tagged BRD4 (BD1) (unknown origin) assessed as change in melting temperature at 100 uM after 0.5 hrs by SYPRO orange protein staining-based thermal denaturation assay. In a few lines: (§2)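 N-terminally His-tagged recombinant BRD4(BD1), 5 µM, incubated with 100 µM compound and 5X SYPRO Orange in 50 mM NaCl/50 mM HEPES pH 7.4 for 30 min or 4 h. Protein thermal shift melt gives ΔTm; more than one transition may be resolved.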

In data set [5] the test system is MV4-11. Kind of data set: Induction of apoptosis in human MV4-11 cells assessed as necrotic cells after 72 hrs by FITC annexin V-staining based flow cytometry (reference value: 0.21%). It is filed as functional.
Data set [6] addresses T1, Bromodomain-containing protein 4. Kind of data set: Inhibition of N-terminal His-tagged BRD4 (BD1) (unknown origin) using biotinylated tetra-acetylated histone H4 peptide after 5 mins by alpha-screen assay. In a few lines:
as §1

Data set [7] shares this target. The data set can be described thus: Binding affinity to N-terminal His-tagged BRD4 (BD1) (unknown origin) assessed as change in melting temperature at 100 uM after 4 hrs by SYPRO orange protein staining-based thermal denaturation assay. In a few lines:
as §2

For data set [8] the target is unchanged. Kind of data set: Inhibition of N-terminal His-tagged BRD4 (BD2) (unknown origin) using biotinylated tetra-acetylated histone H4 peptide after 30 mins by alpha-screen assay.
For data set [9] the target is unchanged. Kind of data set: Inhibition of N-terminal His-tagged BRD4 (BD1/BD2) (unknown origin) using biotinylated tetra-acetylated histone H4 peptide after 30 mins by alpha-screen assay.
For data set [10] the target is unchanged. Kind of data set: Ratio of IC50 for inhibition of N-terminal His-tagged BRD4 (BD1) (unknown origin) using biotinylated tetra-acetylated histone H4 peptide after 4 hrs by alpha-screen assay to IC50 for inhibition of N-terminal His-tagged BRD4(BD1) (unknown origin) using biotinylated tetra-acetylated histone H4 peptide after 5 mins by alpha-screen assay. In a few lines: as §1

For data set [11] the target is unchanged. Kind of data set: Inhibition of N-terminal His-tagged BRD4 (BD1) (unknown origin) using biotinylated tetra-acetylated histone H4 peptide after 30 mins by alpha-screen assay.
Data set [12] deals with MV4-11. Kind of data set: Induction of apoptosis in human MV4-11 cells assessed as late apoptotic cells after 72 hrs by FITC annexin V-staining based flow cytometry (reference value: 1.53%). It is filed as functional.
The target of data set [13] is T1, Bromodomain-containing protein 4. The data set can be described thus: Inhibition of N-terminal His-tagged BRD4 (BD1) (unknown origin) using biotinylated tetra-acetylated histone H4 peptide after 1 hr by alpha-screen assay. In a few lines:
as §1

Data set [14] deals with PH-interacting protein (Homo sapiens) (UniProt Q8WWQ0). The data set can be described thus: Binding affinity to PHIP (unknown origin) assessed as change in melting temperature at 100 uM after 0.5 to 4 hrs by SYPRO orange protein staining-based thermal denaturation assay. In a few lines: (§3)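 Thermal shift (PTS) screen of non-BET bromodomains. Each domain at 5 µM incubated with 100 µM covalent or control compound plus 5X SYPRO Orange in 50 mM NaCl/50 mM HEPES pH 7.4 for 30 min or 4 h. Change in Tm recorded, with a search for a high-Tm species.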

The target of a further data set is T2, Peregrin (Homo sapiens) (UniProt P55201).
T2 sequence (whole entry): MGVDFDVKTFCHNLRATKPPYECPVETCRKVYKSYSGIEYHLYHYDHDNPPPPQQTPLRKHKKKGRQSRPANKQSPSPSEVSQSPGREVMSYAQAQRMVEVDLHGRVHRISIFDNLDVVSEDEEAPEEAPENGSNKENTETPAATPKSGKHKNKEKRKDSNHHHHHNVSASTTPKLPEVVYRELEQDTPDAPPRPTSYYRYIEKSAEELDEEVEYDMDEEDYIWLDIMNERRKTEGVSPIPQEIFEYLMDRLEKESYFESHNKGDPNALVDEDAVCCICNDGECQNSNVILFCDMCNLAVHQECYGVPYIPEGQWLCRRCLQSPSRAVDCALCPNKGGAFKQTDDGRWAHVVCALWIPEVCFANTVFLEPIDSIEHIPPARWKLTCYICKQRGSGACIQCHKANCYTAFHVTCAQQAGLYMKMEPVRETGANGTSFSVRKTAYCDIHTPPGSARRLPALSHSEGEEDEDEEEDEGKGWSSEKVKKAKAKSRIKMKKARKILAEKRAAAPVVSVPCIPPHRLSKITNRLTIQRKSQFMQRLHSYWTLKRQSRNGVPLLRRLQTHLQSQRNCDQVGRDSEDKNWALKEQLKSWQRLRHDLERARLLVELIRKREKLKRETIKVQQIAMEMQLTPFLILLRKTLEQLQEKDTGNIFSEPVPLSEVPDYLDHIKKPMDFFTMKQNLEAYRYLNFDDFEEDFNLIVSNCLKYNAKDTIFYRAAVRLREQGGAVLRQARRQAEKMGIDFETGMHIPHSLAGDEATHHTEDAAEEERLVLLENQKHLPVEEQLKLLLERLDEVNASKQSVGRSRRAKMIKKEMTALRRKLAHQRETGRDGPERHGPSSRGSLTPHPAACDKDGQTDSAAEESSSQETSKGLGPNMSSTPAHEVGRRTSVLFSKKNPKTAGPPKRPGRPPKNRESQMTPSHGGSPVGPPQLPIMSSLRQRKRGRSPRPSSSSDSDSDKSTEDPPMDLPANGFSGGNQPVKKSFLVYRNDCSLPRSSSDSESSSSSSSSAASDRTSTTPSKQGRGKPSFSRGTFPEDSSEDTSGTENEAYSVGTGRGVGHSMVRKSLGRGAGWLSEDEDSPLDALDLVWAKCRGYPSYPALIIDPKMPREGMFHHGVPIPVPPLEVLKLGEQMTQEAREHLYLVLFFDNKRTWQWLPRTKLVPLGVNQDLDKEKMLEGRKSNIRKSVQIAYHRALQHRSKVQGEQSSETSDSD
Kind of data set: Binding affinity to BRPF1 (unknown origin) assessed as change in melting temperature at 100 uM after 0.5 to 4 hrs by SYPRO orange protein staining-based thermal denaturation assay. In a few lines:
as §3

Data set [15] concerns the target Transcription initiation factor TFIID subunit 1 (Homo sapiens) (UniProt P21675). Kind of data set: Binding affinity to TAF1(2) (unknown origin) assessed as change in melting temperature at 100 uM after 0.5 to 4 hrs by SYPRO orange protein staining-based thermal denaturation assay. In a few lines: as §3
Data set [16] addresses T1, Bromodomain-containing protein 4. The data set can be described thus: Binding affinity to N-terminal His-tagged BRD4 (BD1) (unknown origin) assessed as change in melting temperature incubated for 4 hrs in presence of increasing concentrations of cysteine amino acids by SYPRO orange protein staining-based thermal denaturation assay. In a few lines: (§4)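 Preformed BRD4(BD1)–compound covalent complex incubated with excess free cysteine or methionine. Reversibility assessed by SYPRO Orange thermal denaturation, monitoring the complex's Tm.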

Data set [17] addresses Histone acetyltransferase p300 (Homo sapiens) (UniProt Q09472). The data set can be described thus: Binding affinity to P300 (unknown origin) assessed as change in melting temperature at 100 uM after 0.5 to 4 hrs by SYPRO orange protein staining-based thermal denaturation assay. In a few lines:
as §3

The target in data set [18] is T1, Bromodomain-containing protein 4. Kind of data set: Binding affinity to N-terminal His-tagged BRD4 (BD1) (unknown origin) assessed as change in melting temperature incubated for 4 hrs in presence of increasing concentrations of methionine by SYPRO orange protein staining-based thermal denaturation assay. In a few lines:
as §4

The target in data set [19] is SWI/SNF-related matrix-associated actin-dependent regulator of chromatin subfamily A member 4 (Homo sapiens) (UniProt P51532). Kind of data set: Binding affinity to BRG1 (unknown origin) assessed as change in melting temperature at 100 uM after 0.5 to 4 hrs by SYPRO orange protein staining-based thermal denaturation assay. In a few lines: as §3
Sequence of SWI/SNF-related matrix-associated actin-dependent regulator of chromatin subfamily A member 4 (Homo sapiens) (P51532 whole entry): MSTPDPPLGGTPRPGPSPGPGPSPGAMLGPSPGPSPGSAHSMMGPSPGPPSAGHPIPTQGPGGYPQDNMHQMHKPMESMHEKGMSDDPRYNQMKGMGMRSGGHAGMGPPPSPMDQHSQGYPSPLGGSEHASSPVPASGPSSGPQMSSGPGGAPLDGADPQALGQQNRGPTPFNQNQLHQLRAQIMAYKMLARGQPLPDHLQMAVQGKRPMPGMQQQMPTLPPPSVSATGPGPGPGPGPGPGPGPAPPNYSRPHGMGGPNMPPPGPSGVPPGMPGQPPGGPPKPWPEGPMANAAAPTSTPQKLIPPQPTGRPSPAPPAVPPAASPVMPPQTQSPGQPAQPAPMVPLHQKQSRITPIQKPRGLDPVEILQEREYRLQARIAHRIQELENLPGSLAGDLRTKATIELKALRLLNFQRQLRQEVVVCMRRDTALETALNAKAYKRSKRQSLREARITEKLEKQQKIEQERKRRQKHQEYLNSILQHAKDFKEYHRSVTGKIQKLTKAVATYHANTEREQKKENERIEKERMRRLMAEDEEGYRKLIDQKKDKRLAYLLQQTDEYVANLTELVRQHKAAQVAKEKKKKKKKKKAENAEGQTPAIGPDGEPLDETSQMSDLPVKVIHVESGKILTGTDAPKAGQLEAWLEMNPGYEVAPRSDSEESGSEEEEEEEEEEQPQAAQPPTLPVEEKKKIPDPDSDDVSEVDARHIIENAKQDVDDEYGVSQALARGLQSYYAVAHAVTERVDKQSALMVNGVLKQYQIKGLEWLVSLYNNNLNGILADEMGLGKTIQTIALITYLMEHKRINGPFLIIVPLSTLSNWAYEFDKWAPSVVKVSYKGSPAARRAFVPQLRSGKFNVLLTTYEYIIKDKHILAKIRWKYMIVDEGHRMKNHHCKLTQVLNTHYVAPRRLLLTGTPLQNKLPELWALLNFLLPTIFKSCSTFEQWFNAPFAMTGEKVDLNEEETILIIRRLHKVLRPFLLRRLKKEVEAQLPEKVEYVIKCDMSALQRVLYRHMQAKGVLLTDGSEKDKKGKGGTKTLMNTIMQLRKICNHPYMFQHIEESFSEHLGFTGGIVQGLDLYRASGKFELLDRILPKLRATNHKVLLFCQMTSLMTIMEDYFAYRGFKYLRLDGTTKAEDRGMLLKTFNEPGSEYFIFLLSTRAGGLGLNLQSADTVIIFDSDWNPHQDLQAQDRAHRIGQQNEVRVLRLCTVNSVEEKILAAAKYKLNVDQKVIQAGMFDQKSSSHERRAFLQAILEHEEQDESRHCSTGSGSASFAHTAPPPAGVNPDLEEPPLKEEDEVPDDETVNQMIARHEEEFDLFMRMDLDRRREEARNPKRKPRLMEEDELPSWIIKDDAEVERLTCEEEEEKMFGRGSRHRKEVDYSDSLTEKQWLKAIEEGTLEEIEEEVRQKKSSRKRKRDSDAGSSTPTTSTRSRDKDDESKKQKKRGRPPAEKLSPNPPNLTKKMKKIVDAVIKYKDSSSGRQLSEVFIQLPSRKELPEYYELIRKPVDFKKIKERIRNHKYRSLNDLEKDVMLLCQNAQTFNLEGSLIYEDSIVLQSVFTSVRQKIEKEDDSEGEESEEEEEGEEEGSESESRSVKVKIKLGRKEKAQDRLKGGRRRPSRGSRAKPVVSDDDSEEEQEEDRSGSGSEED
Data set [20] addresses CREB-binding protein (Homo sapiens) (UniProt Q92793). Kind of data set: Binding affinity to CREBBP (unknown origin) assessed as change in melting temperature at 100 uM after 0.5 to 4 hrs by SYPRO orange protein staining-based thermal denaturation assay. In a few lines: as §3
The test system of data set [21] is MV4-11. Kind of data set: Antiproliferative activity against human MV4-11 cells incubated for 24 hrs followed by compound removal and further incubation for 48 hrs by cell-titer 96 aqueous one solution reagent-based assay. It is filed as functional. In a few lines:
(§5)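 Washout format: MV4-11 plated at 25,000 cells/well with two-fold dilutions, triplicate wells. Cells treated 24 h, compound removed and cells washed twice with conditioned media. Growth continued 48 h in compound-free media. Read with CellTiter 96 AQueous One reagent, absorbance 490 nm, expressed as % of DMSO control.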

Data set [22] has as its system MV4-11. Kind of data set: Antiproliferative activity against human MV4-11 cells preincubated for 24 hrs by followed by compound washout measured after 48 hrs post compound washout by cell-titer 96 aqueous one solution reagent-based assay. The format is functional. In a few lines: as §5

Sequence of CREB-binding protein (Homo sapiens) (Q92793 2-2442 limits assumed): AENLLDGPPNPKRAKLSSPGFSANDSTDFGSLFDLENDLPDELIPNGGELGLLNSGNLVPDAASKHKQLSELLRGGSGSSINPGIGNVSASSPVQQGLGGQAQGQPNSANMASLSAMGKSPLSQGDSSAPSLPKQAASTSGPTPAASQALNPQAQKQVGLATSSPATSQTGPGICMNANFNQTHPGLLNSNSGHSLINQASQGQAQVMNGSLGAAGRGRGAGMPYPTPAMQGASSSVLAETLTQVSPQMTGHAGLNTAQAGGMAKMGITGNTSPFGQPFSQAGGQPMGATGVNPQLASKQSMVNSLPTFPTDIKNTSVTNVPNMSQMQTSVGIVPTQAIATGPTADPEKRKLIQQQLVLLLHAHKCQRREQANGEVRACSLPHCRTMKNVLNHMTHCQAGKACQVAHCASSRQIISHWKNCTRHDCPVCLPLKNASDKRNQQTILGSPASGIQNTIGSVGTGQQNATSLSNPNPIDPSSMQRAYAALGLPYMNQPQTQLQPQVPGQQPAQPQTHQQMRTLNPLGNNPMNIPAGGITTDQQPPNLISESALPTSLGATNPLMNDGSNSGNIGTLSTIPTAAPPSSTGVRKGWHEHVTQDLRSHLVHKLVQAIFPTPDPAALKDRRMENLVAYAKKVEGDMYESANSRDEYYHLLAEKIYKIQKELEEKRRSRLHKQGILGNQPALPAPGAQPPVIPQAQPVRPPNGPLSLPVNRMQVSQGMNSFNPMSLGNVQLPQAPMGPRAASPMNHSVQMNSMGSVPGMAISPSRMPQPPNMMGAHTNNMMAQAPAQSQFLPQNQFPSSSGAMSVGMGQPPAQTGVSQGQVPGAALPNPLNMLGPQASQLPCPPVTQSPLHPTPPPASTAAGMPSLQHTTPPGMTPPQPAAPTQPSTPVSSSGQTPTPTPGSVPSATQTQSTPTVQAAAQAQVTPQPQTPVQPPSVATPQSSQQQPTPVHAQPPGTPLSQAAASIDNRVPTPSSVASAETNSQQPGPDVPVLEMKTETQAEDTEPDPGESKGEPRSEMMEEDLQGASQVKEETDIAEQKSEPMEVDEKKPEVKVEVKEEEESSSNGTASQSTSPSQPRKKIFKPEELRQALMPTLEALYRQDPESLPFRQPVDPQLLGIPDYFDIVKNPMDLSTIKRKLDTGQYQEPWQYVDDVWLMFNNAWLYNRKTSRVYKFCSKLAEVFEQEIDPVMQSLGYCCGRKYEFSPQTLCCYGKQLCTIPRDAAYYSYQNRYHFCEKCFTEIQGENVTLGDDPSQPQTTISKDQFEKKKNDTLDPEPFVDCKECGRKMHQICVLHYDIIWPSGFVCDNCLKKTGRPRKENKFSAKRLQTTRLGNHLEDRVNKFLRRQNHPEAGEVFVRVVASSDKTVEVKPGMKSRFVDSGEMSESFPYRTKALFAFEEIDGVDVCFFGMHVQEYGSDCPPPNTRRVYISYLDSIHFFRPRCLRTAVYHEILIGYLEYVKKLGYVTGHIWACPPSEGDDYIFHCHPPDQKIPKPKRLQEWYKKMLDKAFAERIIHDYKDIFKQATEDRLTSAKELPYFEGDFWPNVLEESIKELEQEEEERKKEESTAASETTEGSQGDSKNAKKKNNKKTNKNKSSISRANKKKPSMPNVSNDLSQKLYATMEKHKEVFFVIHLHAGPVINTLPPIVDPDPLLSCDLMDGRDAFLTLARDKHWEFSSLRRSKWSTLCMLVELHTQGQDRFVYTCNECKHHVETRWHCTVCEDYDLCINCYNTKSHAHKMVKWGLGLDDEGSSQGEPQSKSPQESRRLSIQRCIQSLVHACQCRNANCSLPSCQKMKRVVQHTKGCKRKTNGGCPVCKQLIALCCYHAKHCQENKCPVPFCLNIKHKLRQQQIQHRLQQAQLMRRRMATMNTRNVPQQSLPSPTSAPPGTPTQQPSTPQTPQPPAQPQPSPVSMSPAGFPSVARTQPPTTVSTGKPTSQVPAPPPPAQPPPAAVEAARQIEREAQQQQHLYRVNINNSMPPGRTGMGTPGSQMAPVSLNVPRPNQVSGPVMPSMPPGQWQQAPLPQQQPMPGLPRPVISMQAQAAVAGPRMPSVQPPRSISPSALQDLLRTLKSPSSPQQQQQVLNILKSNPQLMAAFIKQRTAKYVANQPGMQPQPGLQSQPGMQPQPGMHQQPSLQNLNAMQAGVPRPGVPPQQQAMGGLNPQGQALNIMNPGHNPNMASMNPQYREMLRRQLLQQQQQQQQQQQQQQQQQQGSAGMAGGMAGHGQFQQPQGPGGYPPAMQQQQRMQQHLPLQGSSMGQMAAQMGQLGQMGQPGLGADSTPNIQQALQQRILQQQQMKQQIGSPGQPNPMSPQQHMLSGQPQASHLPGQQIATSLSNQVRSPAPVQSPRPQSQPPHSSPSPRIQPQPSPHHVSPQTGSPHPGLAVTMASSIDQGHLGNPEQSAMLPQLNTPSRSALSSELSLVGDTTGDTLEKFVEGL

Regarding `Cc1noc(C)c1-c1cc(N)c2ncn(Cc3ccccc3)c2c1`, the Activity entry in the data set with PBMC was “Non-Toxic”; in the data set on MV4-11 [1] it was 45%; in the data set with MV4-11 [2], 17.6%; in the data set with MV4-11 [5], 13.3%; in the data set on MV4-11 [12], 24.2%. Moreover, the IC50 in data set [3] was 19 nM; in data set [6] it was 17 nM; in data set [8], 10 nM; in data set [9], 50 nM; in data set [11], 20 nM; in data set [13] it was 8 nM. Also, the result in data set [4] and in data set [7] was Active. Besides, the Ratio IC50 in data set [10] is 1.

For the compound `Cc1noc(C)c1-c1ccc(=O)n(Cc2ccccc2)c1`, the outcome (in data set [14]; at Peregrin (Homo sapiens); in data set [15]; in data set [17]; in [19]; in data set [20]) was inactive. Also, the result in data set [16] and in data set [18] was Active. In addition, the ΔTm in data set [4] was 5 °C. In addition, the IC50 in data set [8] came to 80 nM; in data set [9], 280 nM; in [11], 230 nM.

Take `Cc1noc(C)c1-c1cc(N)c2ncn(Cc3ccc(C4CO4)cc3)c2c1` (configuration not stated): the Activity result in the data set with PBMC is reported as “Non-Toxic”; with MV4-11 [1] it was 65.9%; in the data set on MV4-11 [2], 12.5%; in the data set with MV4-11 [5], 2.05%; in the data set on MV4-11 [12], 19.6%. Moreover, the 50% inhibitory concentration (IC50) in [3] was determined as 15 nM; in [6] it was 274 nM; in [8], 50 nM; in [9], 60 nM; in data set [11], 50 nM; in data set [13] it was 75 nM. Besides, the result (in [4]; in [7]; in the data set with MV4-11 [21]; in the data set with MV4-11 [22]) was Active. In addition, the Ratio IC50 in data set [10] is 18.
